This note sets out measurements from PubChem BioAssay.

A short description of experiment [1]: Her2 expression decrease, cell viability multiplex – SKBR3 breast tumor cells, AlphaScreen, ATP viability, primary screen (AID 461;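 active means Her2 level under about 52% in both replicate screens, with viability over 70% of control, limit read from the data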;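 on Her2 level: lower value means less Her2 protein in the cells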;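 on viability: percent of carrier control wells set as 100% viability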). To be noted: SKBR3 Her2 protein level, 18-24 h, measured here: SKBR3 viability, ATP luminescence, at 10 µM.
In experiment [2] the target is Receptor tyrosine-protein kinase erbB-2 (Homo sapiens) (UniProt P04626). The description is as above. To be noted: 18-24 h, at 10 µM, stronger effect = lower value.
Experiment [3] in a line: reduced viability of SK-BR-3 breast cancer cells – cell-based, 24 h, human, pilot screen (AID 572;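 active means viability at or below 10% of carrier control in both of two separate runs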;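 further: compound exposure lasted between 18 and 24 h rather than exactly 24 h; 100% = carrier-treated control wells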). To be noted: SK-BR-3 viability, CellTiter-Glo luminescence, at 10 µM, stronger effect = lower value. (ATP-based viability assays read luminescence as a measure of living cells.)
Experiment [4] is described as follows: HUVEC growth inhibition – cell-based, human, primary screen (AID 575;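 active means viability at or below 30% in both replicate assays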;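 further: 100% = median of untreated cell wells with 0.1% DMSO on each plate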). To be noted: HUVEC proliferation, CellTiter-Glo luminescence, 72 h; at 10 µM; stronger effect = lower value. A digest of the protocol:
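Test system: HUVEC primary cells. Quantity: 1250 endothelial cells in each well. Dosing: single-point 10 µM, DMSO 0.1% final. Incubation: 72 h treatment at 37 °C. Measured by: CTG luminescence. Control set: DMSO cell controls and MePR drug controls. Plate: collagen-coated 384-well format.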

Experiment [5] is described as follows: H69AR cell proliferation blockers – human, duplicate replicates, primary screen (AID 580).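 Further: 100% = mean luminescence of untreated wells and 0% = no signal.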 To be noted: H69AR lung tumor cells viability, ATP luminescence, 72 h; at 10 µM; stronger effect = lower value.
Experiment [6] in a line: MRP1 drug-resistance reversers in H69AR cells – cell-based, doxorubicin co-treatment, pilot screen (AID 601;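 active means viability loss from added drug above about 55%, and viability with drug at most 40%, in both replicates, limit read from the data, passing the limit was not always enough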). To be noted: CellTiter-Glo, 72 h, at 10 µM; for differential viability (reversal): stronger effect = higher value.
A short description of experiment [7]: yeast transport mutant growth inhibition pilot in 384-well plates, post-Golgi transport modulator project (AID 636; in the data active means inhibition above about 31%). To be noted: absorbance 615 nm, about 18 h, stronger effect = higher value.
A short description of experiment [8]: growth suppression of yeast trafficking mutant, preliminary HTS, modulators of trafficking downstream of Golgi apparatus project, 1536-format plate, OD 615 nm (AID 637; in the data active means inhibition above about 30%). To be noted: yeast transport mutant growth, absorbance 615 nm, 18 h; stronger effect = higher value.
Where [9] appears, read: H69AR cells + 2 uM doxorubicin, measured here: viability with 2 uM doxorubicin, stronger effect = lower value.
Where [10] appears, read: H69AR cells, compound alone cytotoxicity.

The source made the active and inactive calls.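 How the source made its calls, unless noted: active means viability at or under a set limit in both replicates, limit being median viability minus 3 SD (cut at about 48% in these data, passing the limit was not always enough); inconclusive means at or under the limit in just one replicate; inactive means at or above the limit in both replicates.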

Sequence of Receptor tyrosine-protein kinase erbB-2 (Homo sapiens) (P04626 whole entry, looked up): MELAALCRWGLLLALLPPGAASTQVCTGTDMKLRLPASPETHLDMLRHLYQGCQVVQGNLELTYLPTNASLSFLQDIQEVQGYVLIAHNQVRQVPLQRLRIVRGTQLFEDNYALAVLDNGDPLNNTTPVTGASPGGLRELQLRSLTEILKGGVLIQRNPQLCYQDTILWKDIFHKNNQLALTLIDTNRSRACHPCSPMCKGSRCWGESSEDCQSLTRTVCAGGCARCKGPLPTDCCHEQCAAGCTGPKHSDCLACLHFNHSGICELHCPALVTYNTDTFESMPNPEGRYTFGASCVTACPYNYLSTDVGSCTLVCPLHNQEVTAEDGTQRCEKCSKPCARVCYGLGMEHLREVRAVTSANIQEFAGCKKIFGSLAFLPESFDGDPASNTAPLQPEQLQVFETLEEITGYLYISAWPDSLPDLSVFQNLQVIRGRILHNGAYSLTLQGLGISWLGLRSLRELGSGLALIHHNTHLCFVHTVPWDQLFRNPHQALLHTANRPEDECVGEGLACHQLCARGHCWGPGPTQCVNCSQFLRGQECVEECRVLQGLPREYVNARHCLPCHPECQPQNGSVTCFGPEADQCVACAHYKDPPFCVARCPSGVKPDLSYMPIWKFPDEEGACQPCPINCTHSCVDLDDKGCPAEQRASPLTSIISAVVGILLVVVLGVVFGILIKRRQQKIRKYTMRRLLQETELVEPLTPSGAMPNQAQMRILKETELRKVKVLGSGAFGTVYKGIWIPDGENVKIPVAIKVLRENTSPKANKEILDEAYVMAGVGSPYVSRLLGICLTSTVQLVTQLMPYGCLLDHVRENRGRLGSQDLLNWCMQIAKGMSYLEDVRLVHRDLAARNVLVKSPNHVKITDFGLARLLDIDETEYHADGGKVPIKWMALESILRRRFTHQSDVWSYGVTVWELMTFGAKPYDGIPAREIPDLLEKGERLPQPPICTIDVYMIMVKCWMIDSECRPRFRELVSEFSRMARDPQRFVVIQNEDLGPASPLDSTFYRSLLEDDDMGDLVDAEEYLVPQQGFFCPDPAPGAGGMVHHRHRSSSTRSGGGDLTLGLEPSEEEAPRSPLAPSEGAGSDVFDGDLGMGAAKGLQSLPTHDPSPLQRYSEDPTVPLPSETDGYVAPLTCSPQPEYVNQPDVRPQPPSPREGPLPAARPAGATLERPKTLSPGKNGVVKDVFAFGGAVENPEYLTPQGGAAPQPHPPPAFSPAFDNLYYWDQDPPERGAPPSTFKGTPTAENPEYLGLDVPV

Broadly, the viability is a read-out of living cells in per cent, often relative to untreated cells. The term inhibition denotes the drop in the measured response relative to a control, in per cent. Turning to `COCCCNC(=O)C1CCCN(C(=O)Nc2ccc(OC)cc2)C1` (stereo not given), the viability is 98% in experiment [1]; 98% (inactive) in experiment [3]; 100% (inactive) in experiment [4]; 90.4% (inactive) in experiment [5]; 83.6% in experiment [6] (setting [9]); 90.4% in experiment [6] (setting [10]). The Her2 level in experiment [2] was 89% (inactive). In experiment [6] (H69AR cells + 2 uM doxorubicin), the differential viability (reversal) was 6.8% (inactive). Moreover, the inhibition in experiment [7] is -7.03% (inactive); in experiment [8], 1.83% (inactive).

With `COc1cccc(CN2CCN(C(=O)CC(C)C)CC2)c1`, the viability in experiment [1] is 92.5%; in experiment [3] it was 92.5% (inactive); in experiment [4], 87.4% (inactive); in experiment [5], 86.4% (inactive); in experiment [6] (setting [9]), 88.7%; in experiment [6] (setting [10]), 86.4%. Further, the Her2 level in experiment [2] was 76% (inactive). Besides, the differential viability (reversal) in experiment [6] (H69AR cells + 2 uM doxorubicin) is -2.34% (inactive). Further, the inhibition in experiment [7] was 0.77% (inactive); in experiment [8] it was -0.83% (inactive).

Take `Cc1ccc(NC(=O)CSc2nnc(-c3ccncc3)n2C)cc1C`: the viability in experiment [1] is 90%; in experiment [3], 90% (inactive); in experiment [4], 110% (inactive); in experiment [5] it was 92.2% (inactive); in experiment [6] (setting [9]) it was 88.8%; in experiment [6] (setting [10]), 92.2%. The Her2 level in experiment [2] was 117% (inactive). Also, in experiment [6] (H69AR cells + 2 uM doxorubicin), the differential viability (reversal) is 3.42% (inactive). Further, the values for the inhibition in experiment [7] and in experiment [8] were 1.08% (inactive) and 25.9% (inactive), respectively.

For `Cc1cccc(COc2ccc(/C(O)=C3\C(=O)C(=O)N(CCN(C)C)C3c3ccncc3)cc2)c1` (stereo not given), the viability in experiment [1] was 108%; in experiment [3] it was 108% (inactive); in experiment [4], 105% (inactive); in experiment [5], 97.3% (inactive); in experiment [6] (setting [9]) it was 101%; in experiment [6] (setting [10]), 97.3%. The Her2 level in experiment [2] was 94% (inactive). The differential viability (reversal) in experiment [6] (H69AR cells + 2 uM doxorubicin) is -3.29% (inactive). Besides, the results for the inhibition in experiment [7] and in experiment [8] were -2.11% (inactive) and 3.28% (inactive), respectively.

For the compound `CN(CC(=O)NCCC1=CCCCC1)S(=O)(=O)c1ccc2c(c1)CCC(=O)N2`, the viability in experiment [1] was 79%; in experiment [3], 79% (inactive); in experiment [4], 91.3% (inactive); in experiment [5], 110% (inactive); in experiment [6] (setting [9]), 91.7%; in experiment [6] (setting [10]), 110%. Besides, in experiment [2], the Her2 level was 113% (inactive). Besides, in experiment [6] (H69AR cells + 2 uM doxorubicin), the differential viability (reversal) is 18% (inactive). Also, the inhibition is -2.27% (inactive) in experiment [7] and -1.48% (inactive) in experiment [8].

Turning to `CCOC(=O)CSc1nc2ccccc2c(=O)n1CCN1CCOCC1`, the viability is 92.5% in experiment [1]; 92.5% (inactive) in experiment [3]; 87.6% (inactive) in experiment [4]; 95.4% (inactive) in experiment [5]; 84.4% in experiment [6] (setting [9]); 95.4% in experiment [6] (setting [10]). Moreover, in experiment [2], the Her2 level is 87.5% (inactive). Also, the differential viability (reversal) in experiment [6] (H69AR cells + 2 uM doxorubicin) was 11% (inactive). Further, the inhibition was 0% (inactive) in experiment [7] and -6.19% (inactive) in experiment [8].

Regarding `CCn1c(=O)n(CC(=O)NCc2ccccc2OC)c(=O)c2ccccc21`, the viability in experiment [1] is 95%; in experiment [3], 95% (inactive); in experiment [4] it was 87.5% (inactive); in experiment [5], 101% (inactive); in experiment [6] (setting [9]) it was 97.4%; in experiment [6] (setting [10]), 101%. The Her2 level in experiment [2] is 84% (inactive). The differential viability (reversal) in experiment [6] (H69AR cells + 2 uM doxorubicin) was 3.65% (inactive). Further, the inhibition in experiment [7] is 0.92% (inactive); in experiment [8], -3.06% (inactive).

As to `COc1ccc(Cl)cc1S(=O)(=O)n1cnc2ccccc21`, the viability in experiment [1] is 99%; in experiment [3] it was 99% (inactive); in experiment [4] it was 59.1% (inactive); in experiment [5] it was 33.7% (active); in experiment [6] (setting [9]) it was 83.5%; in experiment [6] (setting [10]), 33.7%. The Her2 level in experiment [2] was 106% (inactive). The differential viability (reversal) in experiment [6] (H69AR cells + 2 uM doxorubicin) is -49.8% (inactive). Further, the figures for the inhibition in experiment [7] and in experiment [8] were -4.59% (inactive) and -2.3% (inactive), respectively.

For the compound `Cc1ccc(NC2c3ncccc3C(=O)N2C2CCCCC2)cc1C` (stereo not given), the viability is 98.5% in experiment [1]; 98.5% (inactive) in experiment [3]; 91.7% (inactive) in experiment [4]; 92.7% (inactive) in experiment [5]; 97% in experiment [6] (setting [9]); 92.7% in experiment [6] (setting [10]). In experiment [2], the Her2 level is 94.5% (inactive). Further, the differential viability (reversal) in experiment [6] (H69AR cells + 2 uM doxorubicin) was -4.25% (inactive). Besides, the inhibition is -3.78% (inactive) in experiment [7] and 11.5% (inactive) in experiment [8].

Turning to `CC1CCCC(C(=O)OCc2ccccc2)N1` (stereo not given), the viability in experiment [1] was 119%; in experiment [3] it was 119% (inactive); in experiment [4], 102% (inactive); in experiment [5], 97.2% (inactive); in experiment [6] (setting [9]) it was 91%; in experiment [6] (setting [10]), 97.2%. The Her2 level in experiment [2] is 94% (inactive). Also, the differential viability (reversal) in experiment [6] (H69AR cells + 2 uM doxorubicin) was 6.15% (inactive). For the same compound, the inhibition was -2.63% (inactive) in experiment [7] and -1.11% (inactive) in experiment [8].

On to `COc1ccc(-c2nnc(SCCC(=O)O)n2-c2ccccc2)cc1`, for which the viability was 113% in experiment [1]; 113% (inactive) in experiment [3]; 96.1% (inactive) in experiment [4]; 95.2% (inactive) in experiment [5]; 97.3% in experiment [6] (setting [9]); 95.2% in experiment [6] (setting [10]). Moreover, the Her2 level in experiment [2] is 96.5% (inactive). In experiment [6] (H69AR cells + 2 uM doxorubicin), the differential viability (reversal) is -2.17% (inactive). Further, the inhibition was -0.53% (inactive) in experiment [7] and -0.49% (inactive) in experiment [8].

With `O=C(Nc1ccc(-c2noc(-c3cccs3)n2)cc1)c1cccnc1`, the viability in experiment [1] is 74.5%; in experiment [3] it was 74.5% (inactive); in experiment [4] it was 54% (inactive); in experiment [5], 32.9% (active); in experiment [6] (setting [9]) it was 79.5%; in experiment [6] (setting [10]), 32.9%. The Her2 level in experiment [2] was 93% (inactive). In addition, in experiment [6] (H69AR cells + 2 uM doxorubicin), the differential viability (reversal) is -46.6% (inactive). Also, the inhibition in experiment [7] is -0.81% (inactive); in experiment [8] it was -8.69% (inactive).

`Fc1ccccc1C(c1nnnn1Cc1ccc2c(c1)OCO2)N1CCN(Cc2ccccc2)CC1` (stereo not given): the viability is 121% in experiment [1]; 121% (inactive) in experiment [3]; 69.6% (inactive) in experiment [4]; 89.3% (inactive) in experiment [5]; 96.9% in experiment [6] (setting [9]); 89.3% in experiment [6] (setting [10]). Further, the Her2 level in experiment [2] was 88% (inactive). Besides, the differential viability (reversal) in experiment [6] (H69AR cells + 2 uM doxorubicin) is -7.54% (inactive). For the same compound, the inhibition was 2.16% (inactive) in experiment [7] and -4.13% (inactive) in experiment [8].

`COc1cc(-c2c(C#N)c(N)nc3c2CCCC3)cc(OC)c1OC`: the viability in experiment [1] was 89%; in experiment [3], 89% (inactive); in experiment [4], 74.2% (inactive); in experiment [5] it was 76.4% (inactive); in experiment [6] (setting [9]), 86.1%; in experiment [6] (setting [10]), 76.4%. Also, the Her2 level in experiment [2] was 72% (inactive). In addition, in experiment [6] (H69AR cells + 2 uM doxorubicin), the differential viability (reversal) is -9.71% (inactive). Further, the inhibition in experiment [7] is -2.63% (inactive); in experiment [8] it was 3.39% (inactive).
